Data reported in ChEMBL document CHEMBL1134605, “Cytotoxic responses to aromatic ring and configurational variations in alpha-conidendrin, podophyllotoxin, and sikkimotoxin derivatives” (J Med Chem, 2001).
Converted amounts (≈) assume the structure as drawn.

Columns and labels:
CCRF-CEM [1] = test: Cytotoxicity was assessed using human leukemic cell line CCRF-CEM; type: functional, cell-based
Summary of the method: (§1)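 Viability was read by a modified tetrazolium dye reduction method. Cells were harvested in logarithmic growth and seeded at 6.7 × 10^4 cells/well. They were grown in RPMI 1640 with L-glutamine and 10% FBS and cultured with the compounds. The IC50 was taken as the read-out.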

CCRF-CEM [2] = test: Relative potency compared to cytotoxicity against CCRF-CEM cell line of etoposide; type: functional, Homo sapiens
Summary of the method: (§2)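 Relative potency compares each compound with etoposide, the reference, using IC50s from the same modified tetrazolium dye reduction viability assay. Cells were seeded at 6.7 × 10^4 cells/well in RPMI 1640 with L-glutamine and 10% FBS.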

HL-60 [3] = test: Cytotoxicity was assessed using vincristine-resistant human leukemic cell line HL60/Vinc; type: functional, cell-based
Summary of the method: (§3)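 Modified tetrazolium dye reduction viability assay on log-phase cells seeded at 6.7 × 10^4 cells/well in RPMI 1640 with L-glutamine and 10% FBS, cultured with compounds. HL60/ADR overexpresses MRP but not Pgp; HL60/Vinc overexpresses Pgp but not MRP. IC50 values are averages of 2 determinations from a single experiment.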

HL-60 [4] = test: Resistance factor was determined using the ratio of (IC50) of drug resistance cells/drug sensitive cells in HL60/Vinc cell line; type: functional, Homo sapiens
Summary of the method: (§4)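 Resistance factor = IC50 in the drug-resistant line (HL60/ADR, which overexpresses MRP, or HL60/Vinc, which overexpresses Pgp) divided by IC50 in the drug-sensitive cells. IC50s came from the tetrazolium dye reduction viability assay, as averages of 2 determinations in a single experiment.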

HL-60 [5] = test: Resistance factor was determined using the ratio of (IC50) of drug resistance cells/drug sensitive cells in HL60/ADR cell line; type: functional, Homo sapiens; summary of the method: as §4
HL-60 [6] = test: Cytotoxicity was assessed using drug-sensitive human leukemic cell line HL60/S; type: functional, cell-based; summary of the method: as §1
HL-60 [7] = test: Cytotoxicity was assessed using adriamycin-resistant human leukemic cell line HL60/ADR; type: functional, cell-based; summary of the method: as §3
HL-60 [8] = test: Relative potency compared to cytotoxicity against HL60/S cell line of etoposide; type: functional, Homo sapiens; summary of the method: as §2
CCRF-CEM [9] = test: Relative potency in comparison to etoposide; type: functional, Homo sapiens; summary of the method: as §2
[10] = Homo sapiens, HL-60, read-out: IC50

Row | SMILES | IC50 (CCRF-CEM [1]) [mg/L] | Relative potency (CCRF-CEM [2]) | IC50 (HL-60 [3]) [mg/L] | RF (HL-60 [4]) | RF (HL-60 [5]) | IC50 (HL-60 [6]; hl-60) [mg/L] | IC50 (HL-60 [7]; [10]) [mg/L] | Relative potency (HL-60 [8]) | IC50 (HL-60 [6]; [10]) [mg/L] | Relative potency (CCRF-CEM [9]) | IC50 (HL-60 [7]; hl-60) [mg/L]
1 | COc1ccc([C@@H]2c3cc(OC)c(OC)cc3C[C@H]3COC[C@@H]32)cc1OC | 38.5 (≈ 104 µM) | 0.03 | 36.1 (≈ 97.4 µM) | 0.3 | 0.2 | 117.178 (≈ 316 µM) | 23.3 (≈ 63 µM) | 0.01 | – | – | –
2 | COc1cc([C@@H]2c3cc4c(cc3C[C@H]3COC[C@@H]32)OCO4)cc(OC)c1OC | 0.043 (≈ 0.112 µM) | 27 | 0.015 (≈ 0.039 µM) | 0.5 | 0.6 | – | 0.019 (≈ 0.0494 µM) | 54.8 | 0.03 (≈ 0.078 µM) | – | –
3 | COc1ccc([C@H]2c3cc(OC)c(OC)cc3C[C@H]3COC[C@@H]32)cc1OC | 21.9 (≈ 59 µM) | 0.05 | 14.7 (≈ 39.8 µM) | 0.4 | 0.7 | – | 26.1 (≈ 70.3 µM) | 0.05 | 36.3 (≈ 97.9 µM) | – | –
4 | COc1cc([C@H]2c3cc4c(cc3C[C@H]3COC[C@@H]32)OCO4)cc(OC)c1OC | 8.15 (≈ 21.2 µM) | 0.14 | 3.06 (≈ 7.96 µM) | 0.4 | 0.7 | – | 4.86 (≈ 12.6 µM) | 0.23 | 7.09 (≈ 18.5 µM) | – | –
5 | COc1cc([C@@H]2c3cc4c(cc3[C@@H](O[C@@H]3O[C@@H]5CO[C@@H](C)O[C@H]5[C@H](O)[C@H]3O)[C@H]3COC(=O)[C@H]23)OCO4)cc(OC)c1O [ETOPOSIDE] | 1.15 (≈ 1.95 µM) | – | 18.1 (≈ 30.7 µM) | 11 | 33 | – | – | – | 1.64 (≈ 2.79 µM) | 1 | 54.94 (≈ 93.3 µM)
6 | COc1cc2c(cc1OC)C(c1cc(OC)c(OC)c(OC)c1)[C@H]1COC[C@@H]1C2 (some centres not stated) | 0.47 (≈ 1.17 µM) | 2.4 | 0.314 (≈ 0.784 µM) | 0.6 | 0.7 | – | 0.362 (≈ 0.904 µM) | 3.08 | 0.533 (≈ 1.33 µM) | – | –
